Assays:
Type in all cases: functional
[1] = test system: OVCAR-4; assay: Antitumor activity against human OVCAR4 cells after 48 hrs by SRB assay; conditions: OVCAR-4, 48 h; for CC50: read-out: LC50 (the source's name)
Procedure, shortened: (§1)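 NCI in vitro human tumor cell line screen. Cells were exposed continuously to compound for 48 h at five concentration levels (100, 10, 1.0, 0.1 and 0.01). Growth was estimated by sulforhodamine B protein staining. GI50 is the concentration giving a 50% reduction in net protein increase relative to control cells over the incubation.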

[2] = test system: SF-295; assay: Antitumor activity against human SF295 cells after 48 hrs by SRB assay; conditions: SF-295, 48 h; for CC50: read-out: LC50 (the source's name); procedure, shortened: as §1
[3] = test system: HT-29; assay: Antitumor activity against human HT-29 cells after 48 hrs by SRB assay; conditions: HT-29, 48 h; procedure, shortened: as §1
[4] = test system: HCT-116; assay: Antitumor activity against human HCT116 cells after 48 hrs by SRB assay; conditions: HCT-116, 48 h; procedure, shortened: as §1
[5] = test system: HOP-92; assay: Antitumor activity against human HOP92 cells after 48 hrs by SRB assay; conditions: HOP-92, 48 h; procedure, shortened: as §1
[6] = test system: MDA-MB-231; assay: Antitumor activity against human MDA-MB-231 cells after 48 hrs by SRB assay; conditions: MDA-MB-231, 48 h; procedure, shortened: as §1
[7] = test system: MDA-MB-435; assay: Antitumor activity against human MDA-MB-435 cells after 48 hrs by SRB assay; conditions: MDA-MB-435, 48 h; procedure, shortened: as §1
[8] = test system: T47D; assay: Antitumor activity against human T47D cells after 48 hrs by SRB assay; conditions: for CC50: read-out: LC50 (the source's name)
Procedure, shortened: (§2)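 NCI in vitro human tumor cell line screen. Continuous 48 h drug exposure at five concentrations (100, 10, 1.0, 0.1 and 0.01 µM). Cell growth estimated by sulforhodamine B protein staining. GI50 defined as the concentration giving 50% reduction in net protein increase versus control cells over the incubation.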

[9] = test system: RXF 393; assay: Antitumor activity against human […] cells after 48 hrs by SRB assay; conditions: RXF 393, 48 h; procedure, shortened: as §1
[10] = test system: OVCAR-5; assay: Antitumor activity against human OVCAR5 cells after 48 hrs by SRB assay; conditions: OVCAR-5, 48 h; procedure, shortened: as §1
[11] = test system: UACC-62; assay: Antitumor activity against human UACC62 cells after 48 hrs by SRB assay; conditions: UACC-62, 48 h; procedure, shortened: as §2
[12] = test system: SK-MEL-5; assay: Antitumor activity against human SK-MEL-5 cells after 48 hrs by SRB assay; conditions: SK-MEL-5, 48 h; procedure, shortened: as §1
[13] = test system: SK-MEL-28; assay: Antitumor activity against human SK-MEL-28 cells after 48 hrs by SRB assay; conditions: SK-MEL-28, 48 h; procedure, shortened: as §1
[14] = test system: M14; assay: Antitumor activity against human M14 cells after 48 hrs by SRB assay; conditions: M14, 48 h; procedure, shortened: as §1
[15] = test system: Malme-3M; assay: Antitumor activity against human MALME-3M cells after 48 hrs by SRB assay; procedure, shortened: as §1
[16] = test system: LOX IMVI; assay: Antitumor activity against human LOXIMVI cells after 48 hrs by SRB assay; procedure, shortened: as §1
[17] = test system: SNB-19; assay: Antitumor activity against human SNB19 cells after 48 hrs by SRB assay; conditions: SNB-19, 48 h; procedure, shortened: as §1
[18] = test system: TK-10; assay: Antitumor activity against human TK10 cells after 48 hrs by SRB assay; conditions: TK-10, 48 h; procedure, shortened: as §2
[19] = read-out: LC50 (the source's name)

CSc1nc2c(c(=O)[nH]1)NC1=C(C(=O)c3ccccc31)C(c1ccccc1)N2 (configuration not stated)
GI50 [1]: 5.62 µM
CC50 [1]: > 100 µM
GI50 [2]: 1.91 µM
CC50 [2]: > 100 µM
GI50 [3]: 2.97 µM
LC50 [3]: > 100 µM
GI50 [4]: 4.21 µM
LC50 (50% lethal concentration) [4]: > 100 µM
GI50 [5]: 12 µM
LC50 [5]: > 100 µM
GI50 [6]: 4.09 µM
LC50 (lethal concentration, 50% net cell kill) [6]: > 100 µM
GI50 [7]: 0.49 µM
LC50 [7]: > 100 µM
GI50 [8]: 4.61 µM
CC50 [8]: > 100 µM

CSc1nc2c(c(=O)[nH]1)NC1=C(C(=O)c3ccccc31)C(c1ccc(F)cc1)N2 (configuration not stated)
GI50 [9]: 14.5 µM
CC50 [9, 19]: 92.8 µM
GI50 [10]: 17.7 µM
CC50 [10, 19]: 95.6 µM
GI50 [1]: 15.4 µM
CC50 [1]: > 100 µM
GI50 [11]: 3.04 µM
CC50 [11, 19]: > 100 µM
GI50 [12]: 6.13 µM
CC50 [12, 19]: > 100 µM
GI50 [13]: 9.03 µM
CC50 [13, 19]: > 100 µM
GI50 [14]: 6.29 µM
CC50 [14, 19]: > 100 µM
GI50 [15]: 19.6 µM
CC50 [15, 19]: > 100 µM
GI50 [16]: 8.78 µM
CC50 [16, 19]: 95.2 µM
GI50 [17]: 15.9 µM
CC50 [17, 19]: > 100 µM
GI50 [2]: 3.67 µM
CC50 [2]: > 100 µM
GI50 [3]: 3.36 µM
LC50 [3]: 35.1 µM
GI50 [4]: 7.23 µM
LC50 (50% lethal concentration) [4]: 44.7 µM
GI50 [5]: 9.52 µM
LC50 [5]: > 100 µM
GI50 [18]: 12.9 µM
CC50 [18, 19]: > 100 µM
GI50 [6]: 12.6 µM
LC50 (lethal concentration, 50% net cell kill) [6]: > 100 µM
GI50 [7]: 1.65 µM
LC50 [7]: > 100 µM
GI50 [8]: 14.2 µM
CC50 [8]: > 100 µM

Source: ChEMBL document CHEMBL1151801, “Synthesis of new indeno[1,2-e]pyrimido[4,5-b][1,4]diazepine-5,11-diones as potential antitumor agents” (2008)
